Results gathered from unrelated publications.
Target: Serine/threonine-protein kinase Sgk2 (SGK2, Homo sapiens, UniProt Q9HBY8)
Sequence (Q9HBY8 1-367, as in one of the studies): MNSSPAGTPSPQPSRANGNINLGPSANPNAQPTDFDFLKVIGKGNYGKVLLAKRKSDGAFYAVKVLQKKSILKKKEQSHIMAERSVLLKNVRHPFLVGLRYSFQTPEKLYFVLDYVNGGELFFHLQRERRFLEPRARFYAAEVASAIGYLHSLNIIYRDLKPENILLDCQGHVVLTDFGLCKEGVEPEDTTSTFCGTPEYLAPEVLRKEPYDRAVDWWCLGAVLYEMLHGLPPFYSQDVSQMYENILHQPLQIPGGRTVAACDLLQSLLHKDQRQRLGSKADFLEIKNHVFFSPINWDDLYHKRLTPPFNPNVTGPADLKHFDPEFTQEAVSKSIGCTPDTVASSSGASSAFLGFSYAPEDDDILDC

O=C1Nc2ccc(Cl)cc2C1=Cc1cc(Cl)c(O)c(Cl)c1  remaining signal (cell-free assay; 0.5 µM): 89.2%
NS(=O)(=O)c1cc(NC(=O)C2(c3ccccc3Cl)CC2)ccc1Oc1cccc(Cl)c1  remaining binding (cell-free assay; competition with immobilised ligand; 1 µM): 100%
CNC(=O)c1cc(Oc2ccc(NC(=O)Nc3ccc(Cl)c(C(F)(F)F)c3)cc2)ccn1  inhibition (enzyme activity; inhibitor; 0.3 µM): 3%
Cc1cc(NC(=O)c2cccc3cc(-c4cccc5[nH]nc(N)c45)ccc23)ccc1F  activity vs control (enzyme activity; inhibitor; 0.1 µM): 76%
COc1cc2ncnc(Nc3ccc(Oc4ccccc4)c(C)c3C)c2cc1OC  inhibition (enzyme activity; inhibitor; 1 µM): 0%
Cc1ccc(Nc2nccc(N(C)c3ccc4c(C)n(C)nc4c3)n2)cc1S(N)(=O)=O  inhibition (enzyme activity; inhibitor; 10 µM): 10%
Cn1cnc(Br)c1C1=CN(c2ncnc3[nH]cnc23)CCS1  inhibition (enzyme activity; inhibitor; radiometric; 2 µM): 82.2%
CO[C@H]1CC[C@H](CNc2ccc(S(=O)(=O)NC(=O)c3ccc(N4CCN(CC5=C(c6ccc(Cl)cc6)CC(C)(C)CC5)CC4)cc3Oc3cnc4[nH]ccc4c3)cc2[N+](=O)[O-])CC1  remaining binding (cell-free assay; competition with immobilised ligand; 1 µM): 91%
Nc1ncnc2occ(-c3ccc(NC(=O)Nc4cc(C(F)(F)F)ccc4F)cc3)c12  remaining signal (cell-free assay; inhibitor; 20 µM): 13%
O=C(Nc1cnn(-c2csc(C(=O)NC3COC3)c2)c1)Nc1ccccc1Cl  remaining activity (enzyme activity; inhibitor; 5 µM): 101%
Cc1ccc(NC(=O)c2ccc(C)c(C(F)(F)F)c2)cc1C#Cc1nn(C2CCC(O)CC2)c2ncnc(N)c12 (stereo not drawn)  remaining signal (cell-free assay; 10 µM): 97%
CN([C@@H]1CCc2c(CC(=O)O)c3cc(S(C)(=O)=O)ccc3n2C1)S(=O)(=O)c1ccc(F)cc1  remaining binding (cell-free assay; competition with immobilised ligand; 1 µM): 100%
CC(C)(C)c1nc2c(s1)c1nc(N)ncc1c1ccc(NS(=O)(=O)c3c(F)cccc3F)c(F)c12  remaining activity (enzyme activity; inhibitor; radiometric; 1 µM): 91%
CCCOc1ccc(OC)c(F)c1C(=O)c1ccc(C(=O)N[C@@H]2CNC[C@H]2NC(=O)c2ccc3[nH]ncc3c2)cc1  remaining activity (enzyme activity; inhibitor; 10 µM): 1%
COc1cc(Cl)c(C(=O)N[C@@H](CN[C@H]2CC[C@@H](N)CC2)Cc2ccc(C#N)cc2)cc1-c1ccc(CN[C@H](C)c2ccc(C)cc2)o1  remaining activity (enzyme activity; inhibitor; 1 µM): 82%
Cc1nccc(COC(=O)N2C[C@@H]3[C@@H](CNC(=O)c4ccc5[nH]nnc5c4)[C@@H]3C2)n1  remaining binding (cell-free assay; competition with immobilised ligand; 1 µM): 100%
CCN(CC)CCNC(=O)c1c(C)[nH]c(/C=C2\C(=O)Nc3ccc(F)cc32)c1C  inhibition (enzyme activity; inhibitor; 10 µM): 48%
CCc1ccccc1C(=O)Nc1n[nH]c2c(C)c(F)c(C3C(C#N)=C(C)N(C)C(C)=C3C#N)cc12  remaining binding (cell-free assay; competition with immobilised ligand; 1 µM): 100%
CC(C)(O)[C@H]1CC[C@H](Nc2ccc3ncc(-c4cccc(C(F)(F)F)c4)n3n2)CC1  remaining activity (enzyme activity; inhibitor; 1 µM): 96.1%
Nc1cnc(N2CCc3cc(S(=O)(=O)Nc4c(F)cc(Cl)cc4F)cc(N4CCCC4=O)c32)nc1  remaining binding (cell-free assay; competition with immobilised ligand; 1 µM): 76%
CCN(CC)c1ccc(C2=NNC(=O)CC2C)cc1[N+](=O)[O-] (stereo not drawn)  remaining activity (enzyme activity; inhibitor; 10 µM): 104%
